The text below walks through data of ChEMBL document CHEMBL2177013, “Synthesis and biological evaluation of tylophorine-derived dibenzoquinolines as orally active agents: exploration of the role of tylophorine e ring on biological activity” (J Med Chem, 2012).

pEC50: −log10 of the molar value. ≈ marks a conversion by molar mass, not a printed value. Calls of active or inactive are those of the source. The rule behind the calls is not given here.

Series [1] in a line: Cytotoxicity against mouse RAW264.7 cells. The series is classed as cell-based. The gist of the method: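 RAW264.7 cells stimulated with LPS/IFNγ and compound-treated in parallel with the NO assay; CC50 taken as concentration giving 50% inhibition of cell growth. Mean of at least three experiments, each in duplicate.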
A further series deals with NUGC-3. Kind of series: Growth inhibition of human NUGC3 cells. The class given is functional. An outline of the steps:
(§1)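 Cells seeded per well: NUGC-3 4500, HONE-1 6000, MCF-7 6500, NCI-H460 2500, HepG2 10000, A549 5000; A549 grown in RPMI 1640 with 2 g/L NaHCO₃, 2 mM L-glutamine and 10% FBS. GI₅₀ = concentration giving 50% growth inhibition, mean of at least three experiments each in duplicate. Paclitaxel served as positive control.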

A short description of series [2]: Oral bioavailability in Sprague-Dawley rat at 3 mg/kg by HPLC-MS method. To be noted: in vivo. The class given is ADME, organism-based. The gist of the method: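 Male rats (330−380 g, 9−10 weeks), jugular vein cannula implanted 1 day before, fasted. 3 mg/kg given iv or orally (n = 3) in DMA/PEG400 30/70 v/v. Blood (150 μL) drawn at 0, 2, 5 (iv only), 15, 30 min and 1, 2, 4, 6, 8, 12, 24 h; plasma analysed by HPLC-MS; noncompartmental analysis.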

In series [3] the test system is MCF7. Kind of series: Growth inhibition of human MCF7 cells. The series is classed as functional. An outline of the steps:
as §1

Series [4] concerns Transmissible gastroenteritis virus. Briefly: Antiviral activity against Transmissible gastroenteritis virus infected in ST cells assessed as reduction in caspase-3 activation pre-treated before virus infection measured 16 hrs post virus infection by Western blotting. The series is classed as functional, organism-based. The gist of the method: (§2)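 ST cells pretreated with compound, then infected with TGEV. Western blot for nucleocapsid (N) protein, caspase 3 (cleavage of procaspase 3) and GAPDH at 16 hpi. Representative of at least three independent experiments.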
For orientation: In western blotting, separated proteins are transferred to a membrane and probed.

Series [5] has the same test system. Briefly: Antiviral activity against Transmissible gastroenteritis virus infected in ST cells assessed as reduction in N-protein expression pre-treated before virus infection measured 16 hrs post virus infection by Western blotting. The class given is functional, organism-based. An outline of the steps: as §2
Series [6] concerns A549. Briefly: Down regulation of cyclin A2 expression in human A549 cells incubated for 24 hrs by Western blotting. The class given is functional, cell-based.
For series [7], the system named is RAW264.7. Briefly: Antiinflammatory activity in mouse RAW264.7 cells assessed as inhibition of LPS-induced nitric oxide production incubated for 18 hrs by nitrate/nitrite assay. The class given is functional, cell-based. To be noted: RAW264.7, 18 h. An outline of the steps: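 RAW264.7 seeded 65000 cells/well, cultured 24 h, then medium replaced with complete medium containing IFNγ (20 ng/mL)/LPS (5 μg/mL) plus compound at various concentrations for 18 h; nitric oxide measured by Nitrate/Nitrite kit. EC50 as mean of at least three experiments, each in duplicate.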

Series [8] relates to Murine hepatitis virus. Kind of series: Antiviral activity against Murine hepatitis virus JHM infected in mouse DBT cells assessed as reduction in virus-induced cytopathic effect at 0.2 to 2 uM pre-treated 1 hr before virus infection and measured 24 hrs post infection by phase contrast microscopy. The series is classed as functional, organism-based. The gist of the method: (§3)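 DBT murine astrocytoma cells in DMEM/10% heat-inactivated FBS, seeded 2.8 × 10⁵ cells/well the day before infection. Medium switched to DMEM/2% FBS, compound added 1 h before MHV-JHM infection at MOI 0.005. Cytopathic effect viewed by phase contrast and N protein by immunofluorescence at 24 hpi.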
(Cytopathic effects are the visible damage that an infection or toxin causes in cultured cells.)

Series [9] concerns Murine hepatitis virus. Briefly: Antiviral activity against Murine hepatitis virus JHM infected in mouse DBT cells assessed as reduction in N-protein expression at 0.2 to 2 uM pre-treated 1 hr before virus infection and measured 24 hrs post infection by immunofluorescent assay. The class given is functional, organism-based. An outline of the steps:
as §3

The test system of series [10] is A549. Kind of series: Induction of c-Jun protein accumulation in human A549 cells incubated for 24 hrs by Western blotting. The series is classed as functional, cell-based.
In series [11] the test system is NCI-H460. Kind of series: Down regulation of cyclin A2 expression in human NCI-H460 cells incubated for 24 hrs by Western blotting. The class given is functional, cell-based.
A short description of series [12]: Growth inhibition of human HONE1 cells. The class given is functional. An outline of the steps:
as §1

The test system of series [13] is NCI-H460. Briefly: Growth inhibition of human NCI-H460 cells. The class given is functional. An outline of the steps: as §1
Series [14] in a line: Solubility in DMA. The class given is physicochemical.
Series [15] concerns MCF7. Kind of series: Induction of c-Jun protein accumulation in human MCF7 cells incubated for 24 hrs by Western blotting. The class given is functional, cell-based.
Series [16] deals with MCF7. Briefly: Down regulation of cyclin A2 expression in human MCF7 cells incubated for 24 hrs by Western blotting. The series is classed as functional, cell-based.
The next series has as its system SF-268. Briefly: Growth inhibition of human SF268 cells. The class given is functional. The gist of the method:
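SF-268 glioblastoma cells seeded 7500 cells/well in 96-well plates; growth inhibition measured with compound. GI50 as mean of at least three experiments, each in duplicate; paclitaxel positive control.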

Series [17] is described as follows: Solubility in DMSO. The series is classed as physicochemical. An outline of the steps: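 Compound dissolved in DMSO with sonication; maximal volume before precipitation measured and used to calculate saturation solubility.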
Series [18] has as its system RAW264.7. Briefly: Reduction in LPS/INFgamma-induced iNOS protein expression in mouse RAW264.7 cells incubated for 20 hrs by Western blotting. The series is classed as functional, cell-based. The gist of the method: (§4)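 LPS/IFNγ-stimulated RAW264.7 cells treated with compound for 20 h. iNOS, COX-2 and GAPDH detected by Western blot; representative of at least three independent experiments.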

Series [19] concerns RAW264.7. Briefly: Reduction in LPS/INFgamma-induced COX2 protein expression in mouse RAW264.7 cells incubated for 20 hrs by Western blotting. The series is classed as functional, cell-based. An outline of the steps:
as §4

Series [20] concerns NCI-H460. Kind of series: Induction of c-Jun protein accumulation in human NCI-H460 cells incubated for 24 hrs by Western blotting. The class given is functional, cell-based.
The subject of series [21] is Transmissible gastroenteritis virus. Briefly: Antiviral activity against Transmissible gastroenteritis virus infected in ST cells pre-treated 2 hrs before virus infection measured 6 hrs post virus infection by immunofluorescent assay. To be noted: Alphacoronavirus 1, ST. The series is classed as functional, organism-based. An outline of the steps:
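ST cells, with or without 2 h compound pretreatment (10 concentrations), infected with TGEV at MOI 10. Immunofluorescence with anti-spike and anti-nucleocapsid antibodies at 6 hpi. EC50 from dose–response curves, mean of at least three experiments, each in duplicate.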

Series [22] is described as follows: Volume of distribution at steady state in Sprague-Dawley rat at 1.5 mg/kg, iv by HPLC-MS method. To be noted: in vivo, read-out: Vdss. The arrangement: dose 1.5 mg/kg, route intravenous. The class given is ADME, organism-based. The gist of the method:
(§5)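 Male rats (330−380 g, 9−10 weeks old) fitted with a jugular vein cannula 1 day before dosing and fasted; 1.5 mg/kg given iv or orally in DMA/PEG400 (50/50, v/v), n = 3. Blood (150 μL) drawn at 0, 2, 5 (iv only), 15, 30 min and 1, 2, 4, 6, 8, 12, 24 h. Plasma analysed by HPLC-MS; parameters by noncompartmental analysis.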

Series [23] can be described thus: Oral bioavailability in Sprague-Dawley rat at 1.5 mg/kg by HPLC-MS method. The class given is ADME, organism-based. To be noted: in vivo. An outline of the steps:
as §5

The nature of series [24]: Apparent elimination half life in Sprague-Dawley rat at 1.5 mg/kg, po by HPLC-MS method. The series is classed as ADME, organism-based. The arrangement: dose 1.5 mg/kg, route oral. To be noted: in vivo, read-out: betat1/2(app) (converted). The gist of the method:
as §5

A short description of series [25]: AUC (0 to infinity) in Sprague-Dawley rat at 1.5 mg/kg, po by HPLC-MS method. To be noted: plasma. Set-up: time infinity, dose 1.5 mg/kg, route oral. The series is classed as ADME, organism-based. An outline of the steps: as §5
The nature of series [26]: Clearance in Sprague-Dawley rat at 1.5 mg/kg, iv by HPLC-MS method. The class given is ADME, organism-based. The arrangement: dose 1.5 mg/kg, route intravenous. To be noted: in vivo. The gist of the method:
as §5

Series [27] can be described thus: Tmax in Sprague-Dawley rat at 1.5 mg/kg, po by HPLC-MS method. The series is classed as ADME, organism-based. The arrangement: dose 1.5 mg/kg, route oral. To be noted: in vivo. An outline of the steps: as §5
Series [28] can be described thus: Cmax in Sprague-Dawley rat at 1.5 mg/kg, po by HPLC-MS method. The series is classed as ADME, organism-based. The arrangement: dose 1.5 mg/kg, route oral. To be noted: in vivo. An outline of the steps:
as §5

A short description of series [29]: Apparent elimination half life in Sprague-Dawley rat at 1.5 mg/kg, iv by HPLC-MS method. The series is classed as ADME, organism-based. Set-up: dose 1.5 mg/kg, route intravenous. To be noted: in vivo, read-out: betat1/2(app) (converted). An outline of the steps:
as §5

Series [30] in a line: AUC (0 to infinity) in Sprague-Dawley rat at 1.5 mg/kg, iv by HPLC-MS method. The series is classed as ADME, organism-based. Set-up: time infinity, dose 1.5 mg/kg, route intravenous. To be noted: plasma. The gist of the method: as §5

Broadly, the CC50 is the concentration giving 50% cytotoxicity. Low readings indicate greater toxicity to the cells, high ones lower toxicity to the cells. For orientation: GI50 means the concentration giving 50% growth inhibition. As usually defined, the bioavailability is dose-corrected exposure relative to a reference, in per cent. A high value points to good availability. One may read the pEC50 as −log10 of the EC50, conventionally taken in molar units. As a reminder, the solubility is the concentration that dissolves in the medium under given conditions. In series [1], `COc1cc2c3c(c4cc(OC)c(OC)cc4c2cc1OC)CN1CCC[C@@H]1C3` [TYLOPHORINE] had a CC50 of 1240 nM. Besides, the GI50 in the series on NUGC-3 worked out at 190 nM; in the series on MCF7 [3] it was 240 nM; in series [12] it was 270 nM; in the series with NCI-H460 [13], 230 nM; in the series with SF-268, 270 nM. Further, in series [2], the bioavailability amounted to 66%. Further, the outcome (in series [4]; in series [5]; in the series with A549 [6]; in the series with Murine hepatitis virus [8]; in the series with Murine hepatitis virus [9]; in the series on A549 [10]) was Active. In addition, the outcome in the series with NCI-H460 [11], in the series with MCF7 [15], with MCF7 [16], in the series on RAW264.7 [18], in the series with RAW264.7 [19] and in the series with NCI-H460 [20] was Active. Further, the results for the pEC50 (in the series with RAW264.7 [7]; in series [21]) were 6.57 and 7.10, respectively. In addition, the figures for the solubility entry in series [14] and in [17] were “soluble” and 10 mM (≈ 3930 µg/mL), respectively.
By AUC(0-inf) is commonly meant total exposure, with the tail of the curve extrapolated. Read a low AUC(0-inf) as low exposure. As usually defined, the clearance is the volume of plasma or blood freed of the substance per unit of time. Lower therefore signals a low capacity for elimination. One may read the Tmax as the time at which the peak concentration occurs. Broadly, the Cmax is the highest concentration seen after dosing. In the case of `COc1cc2c(cc1OC)[C@@H]1[C@@H](O)[C@@H]3CCC(=O)N3C[C@@H]1c1cc(OC)c(OC)cc1-2` [TYLOPHOVATINE C], the Vd in series [22] is 12.4 L/kg. This compound also displayed a bioavailability in series [23] of 54.3%. Besides, the half-life in series [24] is 7.6 h; in [29] it was 4.6 h. In addition, the area under the curve AUC(0-inf) turned out to be 453 ng·h/mL in [25] and 448 ng·h/mL in [30]. The compound also gave a clearance in series [26] of 37.6 mL/min/kg. Also, the Tmax in series [27] turned out to be 4.3 h. This compound also gave a Cmax in series [28] of 39 ng/mL.
